In ChEMBL document CHEMBL3102746, “Anticomplement monoterpenoid glucosides from the root bark of Paeonia suffruticosa” (J Nat Prod, 2014):
The source made the active and inactive calls. No cut-off for these calls is given here.

Legend:
Assay type in all cases: functional, cell-based
[1] = Anticomplement activity in sheep erythrocytes assessed as concentration required for 50% hemolytic inhibition by classical pathway after 30 mins by spectrophotometry; conditions: Ovis aries; Erythrocyte
In short: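 Sheep erythrocytes sensitized with rabbit anti-sheep erythrocyte antibodies in GVB2+. Test sample dilutions in GVB2+ preincubated with guinea pig serum (1:80) at 37 °C for 10 min, then EA added for 30 min at 37 °C. Supernatant OD read at 405 nm. Blank, 100% lysis and sample controls included. CH50 taken from mean of triplicates at each concentration. Heparin served as positive control.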

[2] = Anticomplement activity in New Zealand White rabbit erythrocytes assessed as concentration required for 50% hemolytic inhibition by alternative pathway after 30 mins; conditions: Oryctolagus cuniculus, Erythrocyte
In short: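 Samples diluted in GVB-Mg-EGTA and preincubated with 1:10 normal human serum at 37 °C for 10 min. Rabbit erythrocytes (3.0 × 10^8 cells/mL) then added for 30 min at 37 °C. Lysis read as supernatant OD at 405 nm. AP50 expressed as 50% inhibitory concentration. Heparin served as positive control.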

[3] = Anticomplement activity in sheep erythrocytes in C9-depleted serum assessed as inhibition of hemolysis by classical pathway at 0.54 mM after 30 mins compound treated in normal human serum; conditions: Ovis aries, Erythrocyte
[4] = Anticomplement activity in sheep erythrocytes in C5-depleted serum assessed as inhibition of hemolysis by classical pathway at 0.54 mM after 30 mins compound treated in normal human serum; conditions: Ovis aries, Erythrocyte
[5] = Anticomplement activity in sheep erythrocytes in C1q-depleted serum assessed as inhibition of hemolysis by classical pathway at 0.54 mM after 30 mins compound treated in normal human serum; conditions: Ovis aries, Erythrocyte
[6] = Anticomplement activity in sheep erythrocytes in C3-depleted serum assessed as inhibition of hemolysis by classical pathway at 0.54 mM after 30 mins compound treated in normal human serum; conditions: Ovis aries, Erythrocyte
[7] = Anticomplement activity in sheep erythrocytes in C9-depleted serum assessed as inhibition of hemolysis by classical pathway at 0.45 mM after 30 mins compound treated in normal human serum; conditions: Ovis aries, Erythrocyte
[8] = Anticomplement activity in sheep erythrocytes in C1q-depleted serum assessed as inhibition of hemolysis by classical pathway at 0.45 mM after 30 mins compound treated in normal human serum; conditions: Ovis aries, Erythrocyte
[9] = Anticomplement activity in sheep erythrocytes in C5-depleted serum assessed as inhibition of hemolysis by classical pathway at 0.45 mM after 30 mins compound treated in normal human serum; conditions: Ovis aries, Erythrocyte
[10] = Anticomplement activity in sheep erythrocytes in C3-depleted serum assessed as inhibition of hemolysis by classical pathway at 0.45 mM after 30 mins compound treated in normal human serum; conditions: Ovis aries, Erythrocyte
[11] = Anticomplement activity in sheep erythrocytes in C5-depleted serum assessed as hemolysis by classical pathway at 1.09 mM after 30 mins compound treated in normal human serum; conditions: Ovis aries, Erythrocyte
[12] = Anticomplement activity in sheep erythrocytes in C3-depleted serum assessed as hemolysis by classical pathway at 1.09 mM after 30 mins compound treated in normal human serum; conditions: Ovis aries, Erythrocyte
[13] = Anticomplement activity in sheep erythrocytes in C4-depleted serum assessed as hemolysis by classical pathway at 1.09 mM after 30 mins compound treated in normal human serum; conditions: Ovis aries, Erythrocyte
[14] = Anticomplement activity in sheep erythrocytes in C1q-depleted serum assessed as hemolysis by classical pathway at 1.09 mM after 30 mins compound treated in normal human serum; conditions: Ovis aries, Erythrocyte
[15] = Anticomplement activity in sheep erythrocytes in C9-depleted serum assessed as hemolysis by classical pathway at 1.09 mM after 30 mins compound treated in normal human serum; conditions: Ovis aries, Erythrocyte
[16] = Anticomplement activity in sheep erythrocytes in C2-depleted serum assessed as hemolysis by classical pathway at 1.09 mM after 30 mins compound treated in normal human serum; conditions: Ovis aries, Erythrocyte

Structure (SMILES): C[C@@]12C[C@@]3(O)O[C@@H](O1)[C@]1(COC(=O)c4ccc(O)cc4)[C@H]3C[C@@]12O[C@@H]1O[C@H](COC(=O)c2ccc(O)cc2)[C@@H](O)[C@H](O)[C@H]1O
- INH [1]: 0.34 mM
- AP50 [2]: 0.67 mM

Structure (SMILES): COc1cc(C(=O)OC[C@H]2O[C@@H](O[C@@]34C[C@H]5[C@@]3(CO)[C@H]3O[C@]5(O)C[C@]4(C)O3)[C@H](O)[C@@H](O)[C@@H]2O)ccc1O
- INH [1]: 0.89 mM
- AP50 [2]: 1.12 mM

Structure (SMILES): CO[C@]12C[C@]3(C)O[C@H](O1)[C@]1(COC(=O)c4ccc(O)cc4)[C@H]2C[C@@]13O[C@@H]1O[C@H](CO)[C@@H](O)[C@H](O)[C@H]1O
- inhibition [1]: inactive
- inhibition [2]: inactive

Structure (SMILES): C[C@@]12C[C@@]3(O)O[C@@H](O1)[C@]1(COC(=O)c4ccccc4)[C@@H]3C[C@]12O[C@@H]1O[C@H](COC(=O)c2ccc(O)cc2)[C@@H](O)[C@H](O)[C@H]1O
- INH [1]: 0.52 mM

Structure (SMILES): C[C@@]12C[C@@]3(O)O[C@@H](O1)[C@]1(COC(=O)c4ccc(O)cc4)[C@@H]3C[C@]12O[C@@H]1O[C@H](CO)[C@@H](O)[C@H](O)[C@H]1O
- INH [1]: 2.28 mM
- AP50 [2]: 3.29 mM

Structure (SMILES): C[C@@]12C[C@@]3(O)O[C@@H](O1)[C@]1(COC(=O)c4ccccc4)[C@@H]3C[C@]12O[C@@H]1O[C@H](COC(=O)c2cc(O)c(O)c(O)c2)[C@@H](O)[C@H](O)[C@H]1O
- inhibition [3]: inactive
- inhibition [4]: Active
- INH [1]: 0.21 mM
- AP50 [2]: 0.32 mM
- inhibition [5]: Active
- inhibition [6]: Active

Structure (SMILES): CO[C@H]1O[C@@]2(C)CC(=O)[C@H]3C[C@]2(O[C@@H]2O[C@H](COC(=O)c4ccccc4)[C@@H](O)[C@H](O)[C@H]2O)[C@]13COC(=O)c1ccccc1
- inhibition [1]: inactive
- inhibition [2]: inactive

Structure (SMILES): CO[C@H]1O[C@@]2(C)CC(=O)[C@@H]3C[C@@]2(O[C@@H]2O[C@H](CO)[C@@H](O)[C@H](O)[C@H]2O)[C@]13COC(=O)c1ccc(O)cc1
- inhibition [1]: inactive
- inhibition [2]: inactive

Structure (SMILES): C[C@@]12C[C@@]3(O)O[C@@H](O1)[C@]1(COC(=O)c4ccc(O)cc4)[C@H]3C[C@@]12O[C@@H]1O[C@H](COC(=O)c2cc(O)c(O)c(O)c2)[C@@H](O)[C@H](O)[C@H]1O
- inhibition [7]: inactive
- inhibition [8]: Active
- inhibition [9]: Active
- INH [1]: 0.14 mM
- AP50 [2]: 0.25 mM
- inhibition [10]: Active

Structure (SMILES): COc1ccc(C(=O)OC[C@@]23[C@@H](OC)O[C@@]4(C)CC(=O)[C@H]2C[C@]34O[C@@H]2O[C@H](COC(=O)c3ccccc3)[C@@H](O)[C@H](O)[C@H]2O)cc1
- inhibition [1]: inactive
- inhibition [2]: inactive

Structure (SMILES): COc1ccc(C(=O)OC[C@]23[C@H]4O[C@]5(O)C[C@](C)(O4)[C@@]2(O[C@@H]2O[C@H](CO)[C@@H](O)[C@H](O)[C@H]2O)C[C@H]35)cc1
- INH [1]: 2.67 mM
- AP50 [2]: 3.67 mM

Structure (SMILES): COc1ccc(C(=O)OC[C@H]2O[C@@H](O[C@]34C[C@@H]5C(=O)C[C@]3(C)O[C@H](OC)[C@]54COC(=O)c3ccccc3)[C@H](O)[C@@H](O)[C@@H]2O)cc1
- inhibition [1]: inactive
- inhibition [2]: inactive

Structure (SMILES): C[C@@]12C[C@@]3(O)OC(O1)[C@]1(COC(=O)c4ccc(O)cc4)[C@@H]3C[C@@]21O[C@@H]1O[C@H](COC(=O)c2ccccc2)[C@@H](O[C@@H]2O[C@H](CO)[C@@H](O)[C@H](O)[C@H]2O)[C@H](O)[C@H]1O
- Activity [11]: < 10%
- Activity [12]: < 10%
- Activity [13]: 89.3%
- Activity [14]: < 10%
- INH [1]: 0.33 mM
- Activity [15]: < 10%
- Activity [16]: 80.1%
- AP50 [2]: 0.43 mM

Structure (SMILES): COc1cc(C(=O)OC[C@H]2O[C@@H](O[C@@]34C[C@H]5[C@@]3(COC(=O)c3ccccc3)[C@H]3O[C@]5(O)C[C@]4(C)O3)[C@H](O)[C@@H](O)[C@@H]2O)ccc1O
- INH [1]: 2.02 mM

Structure (SMILES): COc1ccc(C(=O)OC[C@H]2O[C@@H](O[C@]34C[C@@H]5[C@@]6(O)C[C@]3(C)OC(O6)[C@]54COC(=O)c3ccccc3)[C@H](O)[C@@H](O)[C@@H]2O)cc1
- INH [1]: 2.36 mM
- AP50 [2]: 2.82 mM

Structure (SMILES): CO[C@]12C[C@]3(C)OC(O1)[C@]1(COC(=O)c4ccccc4)[C@@H]2C[C@@]31O[C@@H]1O[C@H](COC(=O)c2ccccc2)[C@@H](O)[C@H](O)[C@H]1O
- inhibition [1]: inactive
- inhibition [2]: inactive

Structure (SMILES): C[C@@]12C[C@@]3(O)O[C@@H](O1)[C@]1(COC(=O)c4ccccc4)[C@H]3C[C@@]12O[C@@H]1O[C@H](COC(=O)c2ccccc2)[C@@H](O[C@@H]2O[C@H](CO)[C@@H](O)[C@H](O)[C@H]2O)[C@H](O)[C@H]1O
- INH [1]: 2.29 mM
- inhibition [2]: inactive

Structure (SMILES): COc1ccc(C(=O)OC[C@H]2O[C@@H](O[C@]34C[C@@H]5[C@@]6(O)C[C@]3(C)OC(O6)[C@]54COC(=O)c3ccc(O)cc3)[C@H](O)[C@@H](O)[C@@H]2O)cc1
- INH [1]: 0.41 mM
- AP50 [2]: 0.97 mM

Structure (SMILES): COc1ccc(C(=O)OC[C@]23C4O[C@]5(OC)C[C@](C)(O4)[C@]2(O[C@@H]2O[C@H](COC(=O)c4ccccc4)[C@@H](O)[C@H](O)[C@H]2O)C[C@H]53)cc1
- inhibition [1]: inactive
- inhibition [2]: inactive

Structure (SMILES): CO[C@@H]1O[C@@]2(C)CC(=O)[C@H]3C[C@]2(O[C@@H]2O[C@H](COC(=O)c4ccccc4)[C@@H](O)[C@H](O)[C@H]2O)[C@]13COC(=O)c1ccccc1
- inhibition [1]: inactive
- inhibition [2]: inactive

Structure (SMILES): C[C@@]12C[C@@]3(O)OC(O1)[C@]1(COC(=O)c4ccc(O)cc4)[C@@H]3C[C@@]21O[C@@H]1O[C@H](COC(=O)c2ccccc2)[C@@H](O)[C@H](O)[C@H]1O
- INH [1]: 0.58 mM
- AP50 [2]: 0.85 mM

Structure (SMILES): COc1ccc(C(=O)OC[C@]23C4O[C@]5(O)C[C@](C)(O4)[C@]2(O[C@@H]2O[C@H](COC(=O)c4ccccc4)[C@@H](O)[C@H](O)[C@H]2O)C[C@H]53)cc1
- INH [1]: 1.29 mM
- AP50 [2]: 1.6 mM
